# Rows were chosen to be rich in hits. Some 3.7% of all compounds tested hit in one or more screens of this group.
# NPY1 pot ag: human NPY-Y1 potentiation or agonism, primary screen; P25929; NPY-Y1 expressing cells, potentiator/agonist activation; activation, % at 3.6 µM; actives 0.37% (n = 220,000); AID 1304; in the data active = activation above about 33%, passing the limit was not always enough;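 note: cells stimulated with NPY at EC10 then isoproterenol at EC100; 0% = low agonist plus stimulus and 100% = saturating agonist plus stimulus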
# Furin inh: inhibitors of human furin; P09958; purified furin, fluorogenic substrate cleavage; inhibition, % at 20 µM or 30 µM; actives 0.061% (n = 220,000); in the data active = inhibition above about 25%
# NPY2 pot ag: potentiators or agonists of human neuropeptide Y receptor Y2; activation, % at 3.6 µM; cells expressing NPY-Y2, potentiator/agonist read-out; AID 1359; P49146; actives 0.45% (n = 220,000); in the data active = activation above about 27%;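 note: cells stimulated with NPY near EC25 plus isoproterenol at EC100; 0% = vehicle plus submaximal agonist and 100% = vehicle plus saturating agonist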
# NPY Y2 blocker: antagonists of human neuropeptide Y receptor Y2. P49146. NPY-Y2 expressing cells, antagonist mode. inhibition, % at 2.7 µM. actives 0.99% (n = 140,000); in the data active = inhibition above about 17%;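 note: 0% = vehicle with agonist challenge and 100% = reference antagonist with challenge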
# Cl transport mod: KCC2 (human) Cl- transport modulation | Q9H2X9 | KCC2 cells, thallium flux FluoZin-2 fluorescence | B-score of Tl+ flux slope (higher = more flux/activation; lower = inhibition) at 10 µM | actives 2.2% (n = 190,000) | AID 1456;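 active = thallium flux slope and its plate-corrected score both differing from the plate sample mean at a set confidence after two filtering rounds, in either direction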;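 note: slope of fluorescence scaled to starting intensity during 10 to 20 s after thallium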
# NPY Y1 blocker: blocks the human neuropeptide Y Y1 receptor | AID 1040 | HEK293-CNG Y1 cells, membrane potential fluorescence; NPY at EC95, then isoproterenol | P25929 | actives 1% (n = 200,000) | inhibition, % at 3.6 µM;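 active = inhibition above the campaign mean inhibition of all tested compounds plus 3 SD, cut at about 20% in these data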;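 note: 0% = DMSO wells given NPY plus isoproterenol and 100% = isoproterenol alone without NPY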
#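 System: HEK293 cells with Y1 receptor plus CNG channel / Probe or stimulus: NPY 25 nM then isoproterenol 1 µM plus Ro 20-1724 25 µM / Compound: one concentration, 3.6 µM, in 0.4% DMSO / Schedule: compound incubation 1 h at room temperature, readout 45 min post-stimulation / Measured by: membrane potential fluorescence / Read-out: % inhibition of NPY effect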
# NPY-Y1 antag ct: counter-screen for NPY-Y2 antagonists: human NPY-Y1 antagonism; shares compounds with NPY Y2 blocker; cell-based NPY-Y1 antagonism counterscreen; inhibition, % at 3.6 µM; actives 19% (n = 710); AID 1256; in the data active = inhibition above about 20%;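 note: cells challenged with NPY then isoproterenol with cAMP sensed through a CNG channel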
# NPY-Y2 ant conf: human NPY-Y2 antagonism, confirmation; shares compounds with NPY Y2 blocker; HEK293 NPY-Y2 CNG channel, membrane potential fluorescence; inhibition, % at 2.8 µM; actives 32% (n = 710);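 active = mean inhibition of triplicate wells above the hit cutoff set in the primary screen, cut at about 17% in these data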;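 note: 0% = DMSO with NPY challenge and 100% = BIIE0246 high control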
# The depositor's hits bear a star; nt = no result shown.
SMILES,NPY1 pot ag,Furin inh,NPY2 pot ag,NPY Y2 blocker,Cl transport mod,NPY Y1 blocker,NPY-Y1 antag ct,NPY-Y2 ant conf
Cc1cc2ncn(-c3ncnc4sc5c(c34)CCC(C)C5)c2cc1C (configuration not stated),12.0,-1.2,-2.1,-2.0,-0.602,1.1,nt,nt
COc1ccc(Nc2nc(N3CCCC3)c3ccccc3n2)cc1,-24.1,-6.2,4.3,32.2*,1.82,14.1,24.4*,33.8*
CCc1ccccc1NC(=S)/N=C(\N)Nc1nc(C)c2cc(C)ccc2n1,2.8,-15.3,-13.4,4.6,-1.01,10.5,nt,nt
O=c1[nH]c(SCc2ccc(F)cc2Cl)nc2ccccc12,-3.6,-23.5,-2.8,nt,-0.136,-2.0,nt,nt
CCOC(=O)c1ccc(N2CCN(C(C)=O)CC2)c(NC(=O)c2cccnc2)c1,6.0,-28.3,-1.4,nt,nt,3.6,nt,nt
Cc1cc(C(F)F)nn1CC(=O)NCc1ccc(Cl)cc1Cl,5.5,-10.8,14.7,17.1*,0.0163,8.6,-0.8,1.3
Cc1cccc(/C(N)=N/OC(=O)COc2ccccc2Cl)c1,-28.2,-0.8,5.6,18.6*,-1.87,5.3,7.9,15.3
CCOC(=O)Cn1c(S(=O)(=O)Cc2ccccc2Cl)nc(-c2ccccc2)c1-c1ccccc1,-21.2,-17.7,-21.5,23.9*,nt,12.4,11.7,8.6
COc1ccc(Nc2ccc3nnc(-c4ccc(Br)cc4)n3n2)cc1,11.2,-3.9,-4.9,-0.4,-0.0547,-0.4,nt,nt
O=C(COC(=O)/C=C/c1ccc2c(c1)OCO2)Nc1ccccc1,-16.7,-16.6,-21.6,nt,-0.205,10.3,nt,nt
COc1ccc(C(C)=O)cc1CSc1nc2ccccc2c(=O)n1-c1ccccc1C,-12.3,-22.4,-1.1,20.4*,-0.133,15.5,11.2,13.0
CC1=NN(c2ccccc2)C(=O)/C1=C\c1ccc(Br)s1,-31.8,-12.3,-1.8,17.1*,0.436,4.9,30.5*,33.5*
CCN(CC)CC(O)COc1ccc2c(c1)c(C(C)=O)c(C)n2-c1ccccc1 (configuration not stated),-68.8,-9.2,-34.8,17.4*,0.433,16.6,13.5,31.6*
COC(=O)c1cc(Cl)c(NC(=O)c2ccc(C(C)(C)C)cc2)cc1OC,-70.2,-6.6,-46.0,18.3*,0.226,10.0,16.0,30.6*
Cc1noc(C)c1CSc1nc2ccccc2c(=O)n1-c1ccc(F)cc1F,-16.6,-21.6,-2.4,24.8*,nt,18.4,20.4*,13.9
C/C(=N\NC(=O)c1nn(C)c(C)c1Br)c1ccc(NC(=O)c2ccccc2F)cc1,3.5,-17.0,-2.8,-2.0,0.544,2.0,nt,nt
CS(=O)(=O)N1CCN(c2ccccc2NC(=O)Cc2ccccc2)CC1,-21.8,-15.1,-3.1,8.5,0.0808,6.9,nt,nt
COc1ccc(OCC(O)CNC(=O)c2cccs2)cc1 (configuration not stated),2.5,0.4,7.6,nt,0.624,nt,nt,nt
O=C1CCCN1c1nccs1,11.6,-28.5,-2.9,nt,0.123,-0.6,nt,nt
CC(=O)NCCOc1nc(N(C)C)nc(N2CCOCC2)n1,14.0,-14.3,7.5,2.4,0.65,2.8,nt,nt
CC(=O)NNC(=O)CCC(=O)Nc1ccccc1,-1.0,2.3,0.4,2.7,-1.57,-1.2,nt,nt
CCN1c2ccccc2-c2nc3ccccc3n2C1c1ccco1 (configuration not stated),4.1,-18.3,-3.7,19.0*,nt,11.6,15.6,7.4
CCC(=O)c1ccc(N2CCN(C(=O)Cc3ccccc3)CC2)c(F)c1,14.2,-22.8,-4.7,1.8,-1.47,-3.2,nt,nt
O=C(Nc1cc(S(=O)(=O)N2CCOCC2)ccc1N1CCCC1)c1ccc2c(c1)S(=O)(=O)c1ccccc1C2=O,-3.8,-16.7,-14.4,nt,0.352,0.3,nt,nt
COc1ccc(-c2cc(C(F)(F)F)nc(NCc3ccco3)n2)cc1OC,-3.3,-23.8,-17.1,17.5*,nt,8.5,15.4,13.3
SMILES,NPY1 pot ag,Furin inh,NPY2 pot ag,NPY Y2 blocker,Cl transport mod,NPY Y1 blocker,NPY-Y1 antag ct,NPY-Y2 ant conf
O=C(O)/C=C\C(=O)Nc1ccccc1C(=O)N1CCN(c2ccc(Cl)cc2)CC1,90.7*,-21.3,31.2*,1.0,0.749,1.8,nt,nt
N#Cc1c(N(CCO)CCO)nc(N)c2c(N)nc3c(c12)CC(=O)N3Cc1cccs1,-6.3,0.9,2.5,nt,-0.138,nt,nt,nt
COc1ccc(C(=O)O/N=C(\C)c2ccccc2)cc1,-7.5,-1.2,1.4,-1.9,-2.14,-2.3,nt,nt
Cc1ccc(NC(=S)/N=C(\N)Nc2nc(C)c3cc(C)ccc3n2)c(C)c1,-7.1,-24.7,2.9,18.2*,-0.479,14.7,16.1,19.9*
Cc1cccc(CSc2nnc(-c3ccco3)o2)c1,7.8,-20.0,-7.7,nt,-0.0981,12.3,nt,nt
O=C(NCc1ccc2c(c1)OCO2)c1cc(-c2ccccc2Cl)on1,-13.9,-23.0,-55.1,22.4*,0.31,11.9,17.7,12.8
COc1ccc(-n2nc(C(=O)Nc3ccc4c(c3)OCO4)c3ccccc3c2=O)cc1,-9.1,-20.3,-6.9,22.9*,-0.951,0.5,12.2,20.9*
COc1cccc(Nc2nc(NCC3CCCO3)c3ccccc3n2)c1 (configuration not stated),-20.3,-19.8,-4.7,24.4*,-1.14,15.3,21.1*,13.8
Nc1c(C(=O)NCc2ccc3c(c2)OCO3)c2nc3ccccc3nc2n1CCCN1CCOCC1,-10.1,-11.4,-4.9,19.1*,nt,12.0,17.4,7.1
CC12CCC(C(=O)N(Cc3ccccc3)Cc3ccccc3)(OC1=O)C2(C)C (configuration not stated),-37.3,-8.7,-30.8,17.8*,nt,19.2,15.6,14.5
CCCc1cc(=O)[nH]c(SCC(=O)Nc2ccc(Br)cc2Br)n1,-11.9,-26.3,-10.9,nt,-0.374,7.8,nt,nt
COC(=O)[C@H](CCSC)NS(=O)(=O)c1ccccc1Br,nt,-25.7,nt,nt,0.585,nt,nt,nt
O=C(O)CCNS(=O)(=O)c1ccc2c(c1)CCCC2,6.5,-23.6,1.5,nt,-0.554,1.7,nt,nt
CC(C)CCNC(=O)CCn1c(=S)oc2ccccc21,4.7,-11.3,-1.3,nt,-0.0187,-2.7,nt,nt
Cc1ccc(NC(=S)NCc2ccc3c(c2)OCO3)c(C)c1,-9.4,-12.0,-19.6,20.6*,-1.65,6.0,7.1,10.3
COc1cc(NC(=O)CN2C(=O)NC(C)(c3ccc4ccccc4c3)C2=O)c(C)cc1[N+](=O)[O-] (configuration not stated),7.8,-8.4,14.7,0.1,nt,-3.9,nt,nt
CSc1nnc2c3cc(C)ccc3n(Cc3ccccc3)c2n1,-14.8,-10.2,5.0,28.3*,-0.0577,4.7,23.3*,41.5*
